One assay deals with frog. The assay is described as follows: Potency in the frog (Rana pipiens) skin bioassay relative to alpha-MSH. It is filed as functional. In short, it runs like this:
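In vitro Rana pipiens skin bioassay scoring melanosome dispersion as skin darkening. Solutions were made by serial dilution from a 10⁻⁴ M stock. Responses are the mean ± SE of 6 or more skins. Potency was calculated along the linear portion of the dose-response curve and standardized to α-MSH = 1.00.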

For the next assay, the system named is lizara. Kind of assay: Potency in the lizard (Anolis carolinensis) skin bioassay relative to alpha-MSH. It counts as functional. In short, it runs like this: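 In vitro Anolis carolinensis skin bioassay scoring melanosome dispersion as skin darkening. Solutions were made by serial dilution from a 10⁻⁴ M stock. Potency was calculated along the linear portion of the dose-response curve and standardized to α-MSH = 1.00.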

In the case of `CC(=O)N[C@H]1CSSC[C@@H](C(=O)N[C@@H](CCCCN)C(N)=O)NC(=O)[C@H](Cc2c[nH]c3ccccc23)NC(=O)[C@H](CCCN=C(N)N)NC(=O)[C@@H](Cc2ccccc2)NC(=O)[C@H](Cc2c[nH]cn2)NC(=O)[C@H](CCC(=O)O)NC1=O`, the Potency stood at 2.5 in the assay on frog and 3 with lizara.
As to `CC(=O)N[C@@H](CO)C(=O)N[C@@H](Cc1ccc(O)cc1)C(=O)N[C@@H](CO)C(=O)N[C@H]1CSSC[C@@H](C(=O)N[C@@H](CCCCN)C(=O)N2CCC[C@H]2C(=O)N[C@H](C(N)=O)C(C)C)NC(=O)[C@H](Cc2c[nH]c3ccccc23)NC(=O)[C@@H](CCCN=C(N)N)NC(=O)[C@H](Cc2ccccc2)NC(=O)[C@@H](Cc2c[nH]cn2)NC(=O)[C@H](CCC(=O)O)NC1=O`, the figures for the Potency in the assay on frog and in the assay with lizara were 10 and 2, respectively.
For `CC(=O)N[C@H]1CSSC[C@@H](C(=O)N[C@@H](CCCCN)C(N)=O)NC(=O)[C@H](Cc2c[nH]c3ccccc23)NC(=O)[C@H](CCCN=C(N)N)NC(=O)[C@H](Cc2ccccc2)NC(=O)[C@H](Cc2c[nH]cn2)NC(=O)[C@H](CCC(=O)O)NC1=O` the same measures were 0.16 and 0.07.
On to `CC(=O)N[C@H]1CSSC[C@@H](C(N)=O)NC(=O)[C@H](Cc2c[nH]c3ccccc23)NC(=O)[C@H](CCCN=C(N)N)NC(=O)[C@@H](Cc2ccccc2)NC(=O)[C@H](Cc2c[nH]cn2)NC(=O)[C@H](CCC(=O)O)NC1=O`, for which the Potency with frog stood at 0.75; in the assay with lizara it was 0.5.
For `CC(=O)N[C@H]1CSSC[C@@H](C(N)=O)NC(=O)[C@H](Cc2c[nH]c3ccccc23)NC(=O)[C@H](CCCN=C(N)N)NC(=O)[C@H](Cc2ccccc2)NC(=O)[C@H](Cc2c[nH]cn2)NC(=O)[C@H](CCC(=O)O)NC1=O` the same measures were 0.06 and 0.003.
